# Reference: publication PMC8256004 (ChemMedChem, 2020)
# Tests used:
# [1] = tested on: KPC-Kpn; experiment: Micro-broth dilution MIC of cefepime in combination with inhibitor, KPC-Kpn; format: cell-based, Klebsiella pneumoniae; details: for MIC of cefepime (FEP) in combination with compound, KPC-Kpn: compound at constant 10 μg/mL, FEP 0.12 to 128 μg/mL
# Outline: (§1)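 CLSI broth microdilution. Cultures grown overnight in Mueller-Hinton broth, then diluted to a McFarland standard (OD600 0.224). Cefepime serially diluted from 128 to 0.12 μg/mL, with boronic acid test compound held constant at 10 μg/mL. Incubated overnight at 37 °C and MIC read the next day.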
# [2] = tested on: K. pneum blaKPC-2; format: cell-based, Klebsiella pneumoniae; details: compound at constant 10 μg/mL; FEP 0.12 to 128 μg/mL
# Outline: as §1
# [3] = target: KPC-2 β-lactamase (Klebsiella pneumoniae, UniProt Q9F663); experiment: Competition kinetics of KPC-2 inhibition with nitrocefin as substrate; format: biochemical
# KPC-2 β-lactamase, sequence (Q9F663 25-293, looked up): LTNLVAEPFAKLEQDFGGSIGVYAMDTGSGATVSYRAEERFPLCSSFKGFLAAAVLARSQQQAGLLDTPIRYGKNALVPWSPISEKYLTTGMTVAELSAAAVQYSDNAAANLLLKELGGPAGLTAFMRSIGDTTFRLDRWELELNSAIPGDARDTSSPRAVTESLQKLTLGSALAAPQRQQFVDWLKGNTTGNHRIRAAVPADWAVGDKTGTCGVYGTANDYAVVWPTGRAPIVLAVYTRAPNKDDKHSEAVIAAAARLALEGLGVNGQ
Compound,"MIC ([1]; Klebsiella pneumoniae, read-out: MIC of cefepime (FEP) alone, KPC-Kpn)","MIC of cefepime (FEP) in combination with compound, K. pneum blaKPC-2 [2]","MIC of cefepime (FEP) in combination with compound, KPC-Kpn [1]",Ki [3]
"CO/N=C(\C(=O)N[C@@H]1C(=O)N2C(C(=O)[O-])=C(C[N+]3(C)CCCC3)CS[C@H]12)c1csc(N)n1 [FEP, cefepime]",32 µg/mL,–,–,–
NC(=O)[C@@H]1CC[C@@H]2CN1C(=O)N2OS(=O)(=O)O [avibactam],–,< 0.12 µg/mL,< 0.12 µg/mL,–
O=C(O)C[C@@H]1CC[C@H](NC(=O)Cc2cccs2)B(O)O1 [vaborbactam],–,1 µg/mL,0.5 µg/mL,20 ± 3 nM
